Several values for one entry are separate records, joined by “and”; a condition that tells them apart may be missing. Identical values can stand only once.
What was measured:
[1] = molecular target: T1, D(2) dopamine receptor (Rattus norvegicus, UniProt P61169); assay: Binding affinity towards dopamine […] receptor using [3H]spiperone was determined in rat striatal membranes; type: cell membranes, Striatum, Membrane
[2] = molecular target: T2, D(1A) dopamine receptor (Rattus norvegicus, UniProt P18901); assay: Binding affinity against dopamine receptor D1
[3] = molecular target: T2, D(1A) dopamine receptor; assay: Binding affinity towards dopamine receptor D1 using [3H]SCH-23390 was determined in rat striatal membranes; type: cell membranes, Striatum, Membrane
[4] = molecular target: T1, D(2) dopamine receptor; assay: Binding affinity against dopamine (D2) receptor
In short: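 Competition with 0.02 nM [3H]spiperone plus 50 nM ketanserin to mask 5-HT2 sites; chlorpromazine defines nonspecific. 37 °C 15 min, glass-fiber filtration. IC50 from Hill plot linear regression, Ki by Cheng-Prusoff; mean ± SEM.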

[5] = molecular target: Dopamine receptors; D1 & D2 (Rattus norvegicus) (UniProt P18901+P61169); assay: Selectivity for D1 receptor was determined as the ratio of Ki (D2) to that of Ki (D1); type: protein assay
In short: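 D2 used 0.02 nM [3H]spiperone with 50 nM ketanserin; D1 used 0.25 nM [3H]SCH23390. IC50 from Hill plot linear regression, converted to Ki via Cheng-Prusoff.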

T1 sequence (P61169 whole entry): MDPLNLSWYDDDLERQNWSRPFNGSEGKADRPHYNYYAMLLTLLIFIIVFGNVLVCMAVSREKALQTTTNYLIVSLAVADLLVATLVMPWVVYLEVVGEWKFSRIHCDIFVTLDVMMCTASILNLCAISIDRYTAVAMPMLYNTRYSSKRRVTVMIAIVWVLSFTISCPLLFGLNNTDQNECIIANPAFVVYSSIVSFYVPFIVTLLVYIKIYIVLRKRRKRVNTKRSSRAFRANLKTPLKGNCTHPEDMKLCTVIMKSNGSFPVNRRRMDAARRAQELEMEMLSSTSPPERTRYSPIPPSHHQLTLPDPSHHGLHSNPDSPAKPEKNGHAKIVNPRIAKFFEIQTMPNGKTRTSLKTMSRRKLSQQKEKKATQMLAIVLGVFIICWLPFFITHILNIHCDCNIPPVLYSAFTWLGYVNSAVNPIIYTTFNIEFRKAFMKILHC
T2 sequence (P18901 whole entry): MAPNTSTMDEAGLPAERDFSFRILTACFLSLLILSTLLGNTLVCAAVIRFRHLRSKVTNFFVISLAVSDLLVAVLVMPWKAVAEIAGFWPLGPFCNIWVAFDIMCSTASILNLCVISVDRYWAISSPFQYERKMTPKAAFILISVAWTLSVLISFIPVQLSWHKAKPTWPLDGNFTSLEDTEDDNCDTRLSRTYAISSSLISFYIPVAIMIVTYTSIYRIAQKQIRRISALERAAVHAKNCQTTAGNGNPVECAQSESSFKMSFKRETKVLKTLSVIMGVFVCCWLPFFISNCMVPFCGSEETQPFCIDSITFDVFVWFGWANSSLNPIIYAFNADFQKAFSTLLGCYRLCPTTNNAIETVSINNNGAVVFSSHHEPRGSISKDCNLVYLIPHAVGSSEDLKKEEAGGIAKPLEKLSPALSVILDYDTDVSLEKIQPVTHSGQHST

CN1CCc2cc(Br)c(O)cc2[C@H]1c1ccccc1
Ki [1]: > 5000 nM
Ki [2]: 8.32 nM
Ki [3]: > 5000 nM

CN1CCc2cc(Cl)c(O)cc2[C@H]1c1ccccc1
Ki [2]: 6.61 nM
Ki [4]: 19500 nM
Ratio [5]: 43.4

CN1CCc2cc(Cl)c(O)cc2[C@@H]1c1ccccc1
Ki [2]: 9.12 nM
Log Ki [2]: -8.04
Ratio [5]: 206

CN1CCc2cc(Br)c(O)cc2[C@@H]1c1ccccc1
Ki [1]: 1300 nM
Ki [2]: 8.32 nM
Ki [3]: 8.3 nM
Ki [4]: 1320 nM
Ratio [5]: 157

CN1CCc2cc(O)ccc2[C@H]1c1ccccc1
Ki [1]: > 5000 nM
Ki [2]: > 10000 nM
Ki [3]: > 5000 nM

CN1CCc2ccc(O)cc2C1c1ccccc1 (racemic)
Ki [1]: > 5000 nM
Ki [2]: > 10000 nM
Ki [3]: > 5000 nM

CN1CCc2cc(O)c(O)cc2C1c1ccccc1 (racemic)
Ki [1]: 290 nM
Ki [2]: 186 nM
Ki [3]: 370 nM
Ki [4]: 295 nM
Ratio [5]: 1.27

CN1Cc2cc(Cl)c(O)cc2C(c2ccccc2)C1 (racemic)
Ki [2]: 178 nM and 87.1 nM
Ratio [5]: 3

CCCN1CCc2cc(Cl)c(O)cc2C1c1ccccc1 (racemic)
Ki [2]: 178 nM
Ki [3]: 179 nM
Ki [4]: 1910 nM
Ratio [5]: 10.6

Oc1cc2c(cc1Cl)CCN1CCc3ccccc3C21 (racemic)
Ki [1]: > 5000 nM
Ki [2]: 417 nM
Ki [3]: 830 nM

CN1Cc2ccccc2C2c3cc(O)c(Br)cc3CCC21 (racemic)
Ki [1]: > 3000 nM
Ki [2]: 141 nM
Ki [3]: 138 nM

Oc1cc2c(cc1O)C1c3ccccc3CCN1CC2 (racemic)
Ki [1]: > 5000 nM
Ki [2]: 1380 nM
Ki [3]: 2700 nM

Oc1cc2c(cc1Cl)CCNC2c1ccccc1 (racemic)
Ki [2]: 141 nM
Ki [3]: 743 nM
Ki [4]: 3720 nM
Ratio [5]: 35.4

Oc1cc2c(cc1Cl)CNCC2c1ccccc1 (racemic)
Ki [2]: 282 nM
Ratio [5]: 6.4

CN1CCc2cc(Cl)c(O)cc2C1Cc1ccccc1 (racemic)
Ratio [5]: 5.39
